Activity calls are given as the source filed them. The calls are words filed in the database; no cut-off is given here.
How the values were obtained:
[1] = molecular target: T1, Myeloblastin (Homo sapiens) (UniProt P24158); assay: Evaluated for the inhibition of Human leukocyte Proteinase 3 (PR-3)
T1 sequence (whole entry): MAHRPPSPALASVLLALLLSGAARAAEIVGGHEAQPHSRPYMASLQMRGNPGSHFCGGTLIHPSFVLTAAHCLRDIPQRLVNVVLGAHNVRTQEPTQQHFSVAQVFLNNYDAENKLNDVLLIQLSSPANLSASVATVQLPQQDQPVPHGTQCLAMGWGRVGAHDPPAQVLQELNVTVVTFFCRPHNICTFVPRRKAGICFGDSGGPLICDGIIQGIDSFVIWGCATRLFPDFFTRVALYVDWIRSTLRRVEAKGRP
In short: (§1)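 PR-3 purified from polymorphonuclear leukocyte granules. Inhibitor in DMSO was incubated with enzyme in 0.1 M phosphate, pH 6.5, in a constant-temperature bath. Aliquots taken over time went into BOC-Ala-p-nitrophenol (20 mM acetonitrile stock) in phosphate buffer. After 30 s, A347.5 was read for 1 min. kobs came from ln(vt/v0) versus time and is reported as kobs/[I] (M-1 s-1).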

[2] = molecular target: T1, Myeloblastin (Homo sapiens); assay: Evaluated for the inhibition of Human leukocyte Proteinase 3 (PR-3) following a 10-min incubation with a 50-fold excess of inhibitor; conditions: concentration not given here
[3] = molecular target: T2, Neutrophil elastase (Homo sapiens) (UniProt P08246); assay: Evaluated for the inhibition of Human leukocyte elastase
T2 sequence (whole entry): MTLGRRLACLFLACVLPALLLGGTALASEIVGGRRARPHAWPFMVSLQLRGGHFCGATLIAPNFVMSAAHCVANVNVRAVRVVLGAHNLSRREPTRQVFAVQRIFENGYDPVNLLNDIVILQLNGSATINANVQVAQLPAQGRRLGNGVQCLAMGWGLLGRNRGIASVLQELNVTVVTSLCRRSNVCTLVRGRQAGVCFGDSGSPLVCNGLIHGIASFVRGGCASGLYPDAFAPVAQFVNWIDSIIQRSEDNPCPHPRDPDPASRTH

[4] = molecular target: T1, Myeloblastin (Homo sapiens); assay: Evaluated for the inhibition of Human leukocyte Proteinase 3 (PR-3); Inactive; in short: as §1

K obs / 1 [1] [M⁻¹ s⁻¹]	Structure (SMILES)	also measured
2300	CC1CC(=O)N(OS(C)(=O)=O)C1=O (stereo not drawn)	–
13400	CCC1CC(=O)N(OS(C)(=O)=O)C1=O (stereo not drawn)	–
1200	CC(C)CC1CC(=O)N(OS(C)(=O)=O)C1=O (stereo not drawn)	–
800	CCCCC1CC(=O)N(OS(C)(=O)=O)C1=O (stereo not drawn)	K obs / 1 [3]: 4100 M⁻¹ s⁻¹
8600	CCCC1CC(=O)N(OS(C)(=O)=O)C1=O (stereo not drawn)	K obs / 1 [3]: 8600 M⁻¹ s⁻¹
3800	CCCCC1CC(=O)N(OS(=O)(=O)/C=C/c2ccccc2)C1=O (stereo not drawn)	–
10400	CC(C)CC1CC(=O)N(OS(=O)(=O)/C=C/c2ccccc2)C1=O (stereo not drawn)	–

Further lines, the compound ahead of its results:

Structure (SMILES)	K obs / 1 [1] [M⁻¹ s⁻¹]	also measured
O=C1CCC(=O)N1OS(=O)(=O)/C=C/c1ccccc1	–	inhibition [2]: < 35%
CC(C)C1CC(=O)N(OS(C)(=O)=O)C1=O (stereo not drawn)	2200	–
CC(C)C1CC(=O)N(OS(=O)(=O)/C=C/c2ccccc2)C1=O (stereo not drawn)	8100	K obs / 1 [3]: 100000 M⁻¹ s⁻¹
O=C1CC(Cc2ccccc2)C(=O)N1OS(=O)(=O)/C=C/c1ccccc1 (stereo not drawn)	–	inhibition [2]: < 35%
CC1CC(=O)N(OS(=O)(=O)/C=C/c2ccccc2)C1=O (stereo not drawn)	4500	–
CS(=O)(=O)ON1C(=O)CCC1=O	–	K obs / 1 [4]: inactive
CS(=O)(=O)ON1C(=O)CC(Cc2ccccc2)C1=O (stereo not drawn)	–	K obs / 1 [3]: 1100 M⁻¹ s⁻¹; K obs / 1 [4]: inactive

— ChEMBL document CHEMBL1125156, “Inhibitors of human leukocyte proteinase-3” (J Med Chem, 1990)
